The values that follow come from the M2OR odorant receptor database.

The target in this experiment is T1, OR5K1 (Homo sapiens) (UniProt Q8NHB7).
T1 sequence (whole entry): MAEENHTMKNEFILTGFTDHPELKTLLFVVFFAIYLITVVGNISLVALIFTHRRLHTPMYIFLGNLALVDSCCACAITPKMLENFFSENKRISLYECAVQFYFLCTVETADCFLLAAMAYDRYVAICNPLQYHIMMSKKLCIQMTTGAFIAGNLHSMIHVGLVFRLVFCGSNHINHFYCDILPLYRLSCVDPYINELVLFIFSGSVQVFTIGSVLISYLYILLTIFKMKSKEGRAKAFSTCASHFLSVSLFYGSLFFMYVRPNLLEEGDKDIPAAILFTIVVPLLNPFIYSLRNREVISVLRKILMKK
Conditions: stereoisomer not certain. Put shortly:
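Each entry records the cell line, G-protein, co-transfected protein and tags used. Methods varied with the source, often transient luciferase assays in mammalian cell lines. A receptor–molecule pair is called responsive (active) if the original authors judged its signal statistically different from baseline and non-responsive (inactive) otherwise.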
In the case of `CCCC(=O)OC`, the “odorant receptor agonist call” value is “inactive”.
For `CCCCCCCC1CCCC(=O)O1` (centres undefined), the “odorant receptor agonist call” value was “inactive”.
Consider `CCCCC=CC=O`, for which the “odorant receptor agonist call” value is “inactive”.
The entry for `CCCCC(=O)OCC` is “inactive”; for `CC(=O)OCCc1ccccc1` it is “inactive”.
On to `CCOC(=O)c1ccccc1`, for which the “odorant receptor agonist call” value is “inactive”.
The entry for `CC(C)c1ccc(C=O)cc1` is “inactive”.
The entry for `CCC=CCCOC(C)=O` is “inactive”; for `CCCC1CCCC(=O)O1` (centres undefined) it is “inactive”; for `CC(=O)C(C)O` (centres undefined) it is “inactive”.
On to `Cc1cccc(C)c1O`, for which the “odorant receptor agonist call” value was “inactive”.
Consider `COC1=C(C)OC(C)C1=O` (centres undefined), for which the “odorant receptor agonist call” value was “active”.
The entry for `CCc1cnc(C)c(C)n1` is “inactive”; for `CCC=O` it is “inactive”.
As for `CCO`, the “odorant receptor agonist call” value was “inactive”.
As for `CCOC(=O)CCC(C)C`, the “odorant receptor agonist call” value was “inactive”.
The entry for `CCCSSSCCC` is “inactive”.
Take `CC(C)=CC1CC(C)CCO1` (centres undefined): the “odorant receptor agonist call” value was “inactive”.
The entry for `Cc1c[nH]c2ccccc12` is “inactive”; for `CCC=CCCC=O` it is “inactive”; for `CCCCCC=CC=O` it is “inactive”.
In the case of `CCCSSCCC`, the “odorant receptor agonist call” value was “inactive”.
The entry for `CCCCCCCCCC(=O)OCC` is “inactive”; for `CCCCCc1ccccn1` it is “inactive”.
In the case of `CC(C)CC=O`, the “odorant receptor agonist call” value was “inactive”.
The entry for `CCCC=CC=O` is “inactive”; for `CCCCCCOC(C)=O` it is “inactive”.
The entry for `CCCc1ccc(O)c(OC)c1` is “inactive”; for `CC(=O)O` it is “inactive”; for `CCC=CCCC=CC=O` it is “inactive”.
The entry for `CSCSC` is “inactive”; for `SCc1cccs1` it is “inactive”; for `CC1=CCC(C(C)(C)S)CC1` (centres undefined) it is “inactive”.
`CCC=CCCC=CCO`: the “odorant receptor agonist call” value was “inactive”.
As to `CCCCCC(C)O` (centres undefined), the “odorant receptor agonist call” value was “inactive”.
`CC(=O)C1=NCCS1`: the “odorant receptor agonist call” value is “inactive”.
For `C=CC(=O)CC`, the “odorant receptor agonist call” value is “inactive”.
With `CC(=O)OCCC(C)C`, the “odorant receptor agonist call” value is “inactive”.
The entry for `SCCc1ccccc1` is “inactive”.
